We go through five compounds from ChEMBL document CHEMBL1154897, “HPLC-based activity profiling: discovery of piperine as a positive GABA(A) receptor modulator targeting a benzodiazepine-independent binding site” (J Nat Prod, 2010).

Active and inactive are the calls of the source. No cut-off for these calls is given here.

Experiment [1] deals with Oocyte. The experiment in a line: Activation of rat GABA alpha-1-beta-2-gamma-2 receptor expressed in xenopus oocytes assessed as potentiation of GABA-induced chloride current at 100 uM after 90 secs by two […] electrode voltage clamp assay. The format is cell-based. Summed up:
(§1)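 Rat α1, β2, γ2S cRNAs (1:1:10) injected into collagenase-defolliculated Xenopus oocytes, stored at 18 °C in ND96, recorded on days 1–5. Two-microelectrode voltage clamp at −70 mV. Bath: 90 mM NaCl, 1 mM KCl, 1 mM MgCl2, 1 mM CaCl2, 5 mM HEPES, pH 7.4. Cells with maximal currents > 3 μA discarded. Solutions delivered by automated fast perfusion.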

Experiment [2] concerns Oocyte. The experiment in a line: Activation of rat GABA alpha-1-beta-2-gamma-2 receptor expressed in xenopus oocytes assessed as potentiation of GABA-induced chloride current at 300 uM after 90 secs by two […] electrode voltage clamp assay. Type of experiment: cell-based. In short, it runs like this:
as §1

Experiment [3] is described as follows: (§2) Activation of rat GABA alpha-1-beta-2-gamma-2 receptor expressed in xenopus oocytes assessed as potentiation of GABA-induced chloride current after 90 secs by two […] electrode voltage clamp assay. The format is cell-based. Particulars: Oocyte. Summed up: (§3)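 Xenopus oocytes injected with rat α1, β2, γ2S cRNAs (1:1:10), kept at 18 °C in ND96, recorded days 1–5. Two-electrode voltage clamp at −70 mV in bath containing 90 mM NaCl, 1 mM KCl, 1 mM MgCl2, 1 mM CaCl2, 5 mM HEPES, pH 7.4. Compound (1–300 μM) preapplied 90 s, then coapplied with GABA EC5–10 by fast perfusion. Values n = 3.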

Experiment [4] concerns Oocyte. The description is as §2. Type of experiment: cell-based. Summed up:
as §3

Experiment [5] concerns Oocyte. Briefly: Activation of rat GABA alpha-1-beta-2-gamma-2 receptor expressed in xenopus oocytes assessed as potentiation of chloride current at 100 uM after 90 secs by two […] electrode voltage clamp assay. The format is cell-based. In short, it runs like this:
as §1

The test system of experiment [6] is Oocyte. Briefly: Activation of rat GABA alpha-1-beta-2-gamma-2 receptor expressed in xenopus oocytes assessed as potentiation of GABA-induced chloride current at 300 uM after 90 secs by two […] electrode voltage clamp assay relative to control in presence of flumazenil. The format is cell-based. In short, it runs like this:
as §1

Experiment [7] can be described thus: Displacement of [3H]-flumazenil from GABAA receptor. (In general: Displacement assays read how much labelled ligand stays bound in the presence of the test substance.)
The subject of experiment [8] is Oocyte. Briefly: Activation of rat GABA alpha-1-beta-2-gamma-2 receptor expressed in xenopus oocytes assessed as potentiation of GABA-induced chloride current at 100 uM after 90 secs by two […] electrode voltage clamp assay in presence of 1 uM Diazepam. The format is cell-based. In short, it runs like this: as §1

On to `O=C(/C=C/C=C/c1ccc2c(c1)OCO2)N1CCCCC1` [PIPERINE], for which the Activity in the experiment on Oocyte [1] was 226%; with Oocyte [2], 302%; in the experiment with Oocyte [4], “Dose-dependent effect”; in the experiment with Oocyte [6], 334%; in the experiment on Oocyte [8], 391%. Besides, the EC50 in experiment [3] turned out to be 52 µM. In the experiment on Oocyte [5], the outcome was inactive. The compound also had an IC50 in experiment [7] of 1200 µM.
`O=C(/C=C/CCc1ccc2c(c1)OCO2)N1CCCCC1` [PIPERANINE]: the Activity in the experiment with Oocyte [1] was 138%; with Oocyte [2], 187%; with Oocyte [4], “Dose-dependent effect”. For the same compound, the concentration giving a half-maximal response (EC50) in experiment [3] came out at 56 µM. In addition, the outcome in the experiment with Oocyte [5] was inactive.
Turning to `O=C(CCCC/C=C/c1ccc2c(c1)OCO2)N1CCCCC1`, in the experiment with Oocyte [1], the Activity turned out to be 32%. For the same compound, the result with Oocyte [5] was inactive.
For `CC(C)CNC(=O)/C=C/C=C/c1ccc2c(c1)OCO2`, in the experiment with Oocyte [1], the Activity was -10%. The outcome with Oocyte [5] was inactive.
For `O=C(/C=C/C=C/c1ccc2c(c1)OCO2)N1CCCC1` the same measures were -29% and “inactive”.

One may read the EC50 as the concentration giving half of the maximal effect. A word on the IC50: it is the concentration that gives 50% inhibition. A low value points to inhibition by little substance.
